What all share (format): functional, cell-based
For one experiment, the system named is PC-3. As to the kind of experiment: Cytotoxicity against apoptotic-sensitive human PC3 cells assessed as growth inhibition after 72 hrs by MTT-based colorimetric assay. The conditions noted are these: Homo sapiens, PC-3, 72 h. In a few lines: (§1)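 MTT colorimetric assay, 72 h exposure to the fumarate salt. Read-out is reduction of MTT to formazan by living cells. IC50 is the concentration that reduces the whole cell population by 50%. Six replicates per condition. Where compounds were not tested on every line, apoptosis-sensitive lines were PC3, MCF-7, LoVo and B16F10, and apoptosis-resistant lines were U373, T98G, A549 and SK-MEL-28.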

The next experiment concerns SK-MEL-28. As to the kind of experiment: Cytotoxicity against apoptotic-resistant human SK-MEL-28 cells assessed as growth inhibition after 72 hrs by MTT-based colorimetric assay. The conditions noted are these: Homo sapiens, SK-MEL-28, 72 h. In a few lines: as §1
The test system of a further experiment is A549. As to the kind of experiment: Cytotoxicity against apoptotic-resistant human A549 cells assessed as growth inhibition after 72 hrs by MTT-based colorimetric assay. Particulars: Homo sapiens, A549, 72 h. The method, boiled down:
as §1
For orientation: Formazan colour is commonly taken as a measure of viable cells.

The next experiment concerns B16-F10. As to the kind of experiment: Cytotoxicity against apoptotic-sensitive mouse B16F10 cells assessed as growth inhibition after 72 hrs by MTT-based colorimetric assay. Particulars: B16-F10, 72 h. In a few lines:
as §1

The test system of another experiment is LoVo. As to the kind of experiment: Cytotoxicity against apoptotic-sensitive human LoVo cells assessed as growth inhibition after 72 hrs by MTT-based colorimetric assay. Particulars: Homo sapiens, LoVo, 72 h. The method, boiled down:
as §1

The next experiment concerns MCF7. As to the kind of experiment: Cytotoxicity against apoptotic-sensitive human MCF7 cells assessed as growth inhibition after 72 hrs by MTT-based colorimetric assay. Particulars: Homo sapiens, MCF7, 72 h. The method, boiled down: as §1
A further experiment relates to T98G. As to the kind of experiment: Cytotoxicity against apoptotic-resistant human T98G cells assessed as growth inhibition after 72 hrs by MTT-based colorimetric assay. The conditions noted are these: Homo sapiens, T98G, 72 h. The method, boiled down: as §1

In general, IC50 refers to the concentration at which inhibition is half-maximal. Turning to `C=CCCCCOc1ncc(-c2cc(Cl)ccc2OC)n1C`, the half-inhibitory concentration (IC50) in the experiment with PC-3 was 32 µM; in the experiment with SK-MEL-28 it was 28 µM; with A549 it was 34 µM; in the experiment with B16-F10 it was 29 µM; with LoVo, 28 µM; in the experiment on MCF7, 25 µM. For the same molecule, the half-maximal inhibitory concentration (IC50) in the experiment on T98G came to 48 µM.
`C=CCCCCOc1ncc(-c2cccc(OC)c2OC)n1C`: the 50% inhibitory concentration (IC50) in the experiment on PC-3 is 36 µM; in the experiment on SK-MEL-28, 27 µM; in the experiment with A549, 43 µM; in the experiment with B16-F10, 27 µM; with LoVo it was 11 µM; in the experiment on MCF7, 28 µM. The concentration for half-maximal inhibition (IC50) in the experiment on T98G turned out to be 35 µM.
As for `C=CCCCCOc1ncc(-c2cc(F)c(F)cc2OC)n1C`, the 50% inhibitory concentration (IC50) in the experiment with PC-3 stood at 40 µM; with SK-MEL-28 it was 40 µM; in the experiment on A549, 43 µM; in the experiment on B16-F10 it was 43 µM; with LoVo, 36 µM; with MCF7 it was 32 µM. Further, the IC50 in the experiment on T98G turned out to be 53 µM.
As to `COc1ccccc1-c1cnc(OCC(F)(F)C(F)(F)C(F)(F)C(F)(F)C(F)(F)F)n1C`, the IC50 in the experiment with PC-3 worked out at 72 µM; in the experiment on SK-MEL-28, 66 µM; in the experiment on A549, 83 µM; in the experiment on B16-F10, 38 µM; in the experiment with LoVo it was 51 µM; in the experiment with MCF7, 63 µM. The concentration for half-maximal inhibition (IC50) in the experiment on T98G turned out to be 78 µM.
Regarding `C=CCCCCOc1nccn1C`, the 50% inhibitory concentration (IC50) in the experiment with PC-3 was greater than 100 µM; in the experiment with SK-MEL-28, greater than 100 µM; in the experiment on A549, greater than 100 µM; in the experiment with B16-F10, 51 µM; in the experiment on LoVo, greater than 100 µM; in the experiment on MCF7 it was greater than 100 µM. Moreover, the IC50 with T98G was greater than 100 µM.
For `C=CCCCCOc1ncc(-c2ccc(Cl)cc2OC)n1C`, the concentration for half-maximal inhibition (IC50) with PC-3 stood at 36 µM; in the experiment with SK-MEL-28, 50 µM; in the experiment with A549, 47 µM; in the experiment on B16-F10, 43 µM; with LoVo, 35 µM; with MCF7, 37 µM. Further, the IC50 in the experiment with T98G was 67 µM.
For `C=CCCCCOc1nc(-c2ccccc2OC)cn1C`, the half-maximal inhibitory concentration (IC50) in the experiment on PC-3 was 86 µM; in the experiment on SK-MEL-28, greater than 100 µM; in the experiment with A549 it was 91 µM; in the experiment on B16-F10, 69 µM; in the experiment with LoVo, 81 µM; in the experiment on MCF7, 77 µM. For the same molecule, the half-inhibitory concentration (IC50) in the experiment on T98G is greater than 100 µM.
Consider `COc1ccc(C)cc1-c1cnc(OCCCCc2ccccc2)n1C`, for which the IC50 with PC-3 worked out at 43 µM; with SK-MEL-28, 42 µM; in the experiment on A549, 40 µM; in the experiment on B16-F10, 34 µM; with LoVo it was 27 µM; in the experiment on MCF7, 28 µM. In addition, the IC50 in the experiment on T98G was determined as 44 µM.
As for `C=CCCCCOc1ncc(-c2cc(C(F)(F)F)ccc2OC)n1C`, the half-inhibitory concentration (IC50) came out at 57 µM in the experiment on PC-3; 56 µM with SK-MEL-28; 62 µM in the experiment on A549; 59 µM with B16-F10; 51 µM in the experiment on LoVo; 61 µM in the experiment with MCF7. For the same molecule, the IC50 in the experiment with T98G turned out to be 88 µM.
As to `Cn1c2cnc1OCC/C=C\CCCCOc1ccccc1-2`, the concentration for half-maximal inhibition (IC50) with PC-3 turned out to be 62 µM; in the experiment on SK-MEL-28 it was 85 µM; with A549 it was 74 µM; with B16-F10, 70 µM; in the experiment with LoVo, 40 µM; in the experiment on MCF7, 63 µM. Also, the half-maximal inhibitory concentration (IC50) with T98G turned out to be 100 µM.
Consider `CCCCCCOc1ncc(-c2ccccc2OC)n1C`, for which the IC50 turned out to be 33 µM with PC-3; 43 µM in the experiment with SK-MEL-28; 37 µM with A549; 38 µM in the experiment on B16-F10; 27 µM in the experiment on LoVo; 27 µM with MCF7. Also, the IC50 in the experiment with T98G was 58 µM.
For `CCCCOc1ncc(-c2ccccc2OC)n1C`, the IC50 with PC-3 was 71 µM; with SK-MEL-28 it was 82 µM; with A549 it was 87 µM; in the experiment with B16-F10 it was 71 µM; with LoVo, 39 µM; with MCF7 it was 55 µM. For the same molecule, in the experiment on T98G, the half-inhibitory concentration (IC50) amounted to 96 µM.
Regarding `COc1ccccc1-c1cnc(OCCCc2ccccc2)n1C`, the IC50 in the experiment on PC-3 worked out at 27 µM; with SK-MEL-28, 4 µM; in the experiment with A549, 3 µM; in the experiment with B16-F10, 7 µM; with LoVo it was 3 µM; in the experiment on MCF7 it was 3 µM. Also, the IC50 with T98G is 3 µM.
On to `C#CCCCCOc1ncc(-c2ccccc2OC)n1C`, for which the 50% inhibitory concentration (IC50) with PC-3 was determined as 21 µM; in the experiment with SK-MEL-28 it was 38 µM; in the experiment with A549, 22 µM; in the experiment with B16-F10 it was 34 µM; with LoVo, 11 µM; in the experiment with MCF7, 10 µM. The half-maximal inhibitory concentration (IC50) in the experiment with T98G is 35 µM.
As for `C=CCCCCOc1ncc(I)n1C`, the concentration for half-maximal inhibition (IC50) with PC-3 is greater than 100 µM; with SK-MEL-28, greater than 100 µM; in the experiment with A549 it was greater than 100 µM; in the experiment with B16-F10, 51 µM; in the experiment on LoVo, 84 µM; in the experiment with MCF7 it was greater than 100 µM. Moreover, the IC50 with T98G was greater than 100 µM.
Consider `C=CCCCCOc1ncc(-c2cc(C(C)C)ccc2OC)n1C`, for which the IC50 turned out to be 9 µM with PC-3; 3 µM in the experiment with SK-MEL-28; 4 µM with A549; 7 µM in the experiment with B16-F10; 3 µM with LoVo; 18 µM in the experiment on MCF7. For the same molecule, in the experiment with T98G, the IC50 was 6 µM.

These data come from ChEMBL document CHEMBL3091366, “New 5-Aryl-1H-imidazoles display in vitro antitumor activity against apoptosis-resistant cancer models, including melanomas, through mitochondrial targeting” (J Med Chem, 2013).
